Source: ChEMBL document CHEMBL4819032, “Structure-based design of highly selective 2,4,5-trisubstituted pyrimidine CDK9 inhibitors as anti-cancer agents” (Eur J Med Chem, 2021)
pKi: −log10 of the molar value.

What was measured:
CDK9/cyclin T1 = CDK9/cyclin T1 (Homo sapiens, UniProt P50750); experiment: Inhibition of recombinant human full length CDK9/Cyclin T1 using KTFCGTPEYLAPEVRREPRILSEEEQEMFRDFDYIADWC as substrate incubated for 40 mins in presence of [gamma-33P]-ATP by scintillation counting method; format: protein-complex assay
In short: (§1)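 Radiometric kinase assay with ATP at each kinase's Km(app). IC50 values come from 10-point dose-response curves, and apparent Ki is calculated from IC50 and the kinase's Km(ATP).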

CDK2/Cyclin A2 = CDK2/Cyclin A2 (Homo sapiens, UniProt P24941); experiment: Inhibition of recombinant human full length CDK2/Cyclin A using histone H1 as substrate incubated for 40 mins in presence of [gamma-33P]-ATP by scintillation counting method; format: protein-complex assay
Homo sapiens [1] = species on record: Homo sapiens; experiment: Selectivity index, ratio of Ki for inhibition of recombinant human full length CDK2/Cyclin A to Ki for inhibition of recombinant human full length CDK9/Cyclin T1
In short: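 Ratio of apparent Ki values for the two CDK/cyclin complexes. Each Ki is derived from an IC50 (10-point radiometric dose-response, ATP at Km(app)) using the kinase's Km(ATP). The selectivity index is defined as Ki(CDK2)/Ki(CDK9).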

HCT-116 = experiment: Growth inhibition of human HCT-116 cells after 48 hrs by MTT assay; format: functional
MCF7 = experiment: Growth inhibition of human MCF7 cells after 48 hrs by MTT assay; format: functional
HT-29 = experiment: Growth inhibition of human HT-29 cells after 48 hrs by MTT assay; format: functional
MDA-MB-468 = experiment: Growth inhibition of human MDA-MB-468 cells after 48 hrs by MTT assay; format: functional
A549 = experiment: Growth inhibition of human A549 cells after 48 hrs by MTT assay; format: functional
A2780 = experiment: Growth inhibition of human A2780 cells after 48 hrs by MTT assay; format: functional
HeLa = experiment: Growth inhibition of human HeLa cells after 48 hrs by MTT assay; format: functional
MIA PaCa-2 = experiment: Growth inhibition of human MIA PaCa-2 cells after 48 hrs by MTT assay; format: functional
[2] = target: Cyclin-dependent kinase 1/cyclin B1 (Homo sapiens, UniProt P06493); experiment: Inhibition of recombinant human full length CDK1/Cyclin B using histone H1 as substrate incubated for 40 mins in presence of [gamma-33P]-ATP by scintillation counting method; format: protein-complex assay; in short: as §1
[3] = target: Cyclin-dependent kinase 7/ cyclin H (Homo sapiens, UniProt P50613); experiment: Inhibition of recombinant human full length CDK7/Cyclin H using peptide as substrate incubated for 40 mins in presence of [gamma-33P]-ATP by scintillation counting method; format: protein-complex assay; in short: as §1
Homo sapiens [4] = species on record: Homo sapiens; experiment: Selectivity index, ratio of Ki for inhibition of recombinant human full length […]
[5] = Growth inhibition of patient derived CLL cells after 48 hrs by annexin V-FITC staining based flow cytometric analysis; format: functional; details: Homo sapiens, CLL-CII
In short: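 Freshly isolated primary CLL cells (10⁶/mL) in RPMI with 10% foetal calf serum, L-glutamine, penicillin and streptomycin, 37 °C, 5% CO₂, exposed to inhibitor for 48 h. Cells labelled with CD19-APC and annexin V-FITC; apoptosis quantified by flow cytometry in CD19+ cells. LD50 is the concentration killing 50% of CLL cells.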

Chain of CDK9/cyclin T1 (O60563 whole entry): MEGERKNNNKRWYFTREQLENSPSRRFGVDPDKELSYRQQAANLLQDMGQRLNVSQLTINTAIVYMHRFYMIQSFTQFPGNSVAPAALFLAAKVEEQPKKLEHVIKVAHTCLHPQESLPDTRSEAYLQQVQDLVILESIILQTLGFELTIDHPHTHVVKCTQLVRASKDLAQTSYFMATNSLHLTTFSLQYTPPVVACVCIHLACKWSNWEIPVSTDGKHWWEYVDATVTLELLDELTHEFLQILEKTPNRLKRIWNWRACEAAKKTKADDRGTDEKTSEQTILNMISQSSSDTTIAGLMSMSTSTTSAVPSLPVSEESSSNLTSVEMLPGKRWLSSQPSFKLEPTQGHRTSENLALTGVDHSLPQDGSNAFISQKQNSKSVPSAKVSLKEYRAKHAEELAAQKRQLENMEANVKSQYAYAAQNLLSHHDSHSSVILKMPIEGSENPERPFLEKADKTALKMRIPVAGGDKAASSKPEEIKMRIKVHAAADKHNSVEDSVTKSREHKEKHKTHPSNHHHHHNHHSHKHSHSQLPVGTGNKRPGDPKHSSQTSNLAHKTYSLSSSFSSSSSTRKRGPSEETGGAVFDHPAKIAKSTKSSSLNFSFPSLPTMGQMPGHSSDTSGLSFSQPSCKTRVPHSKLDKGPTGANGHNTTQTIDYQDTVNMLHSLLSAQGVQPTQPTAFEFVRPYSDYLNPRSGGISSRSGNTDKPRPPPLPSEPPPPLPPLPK
Chain of CDK9/cyclin T1 (P50750 whole entry): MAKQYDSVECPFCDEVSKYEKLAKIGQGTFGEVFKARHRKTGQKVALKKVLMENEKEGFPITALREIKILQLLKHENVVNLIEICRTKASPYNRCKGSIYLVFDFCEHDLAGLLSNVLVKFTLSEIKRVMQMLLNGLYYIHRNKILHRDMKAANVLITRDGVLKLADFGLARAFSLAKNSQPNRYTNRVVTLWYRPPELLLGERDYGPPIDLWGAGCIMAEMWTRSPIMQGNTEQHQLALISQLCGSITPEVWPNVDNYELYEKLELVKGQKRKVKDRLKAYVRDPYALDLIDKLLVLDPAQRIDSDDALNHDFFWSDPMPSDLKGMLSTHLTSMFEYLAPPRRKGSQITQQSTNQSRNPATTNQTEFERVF
Chain of Cyclin-dependent kinase 1/cyclin B1 (P06493 whole entry): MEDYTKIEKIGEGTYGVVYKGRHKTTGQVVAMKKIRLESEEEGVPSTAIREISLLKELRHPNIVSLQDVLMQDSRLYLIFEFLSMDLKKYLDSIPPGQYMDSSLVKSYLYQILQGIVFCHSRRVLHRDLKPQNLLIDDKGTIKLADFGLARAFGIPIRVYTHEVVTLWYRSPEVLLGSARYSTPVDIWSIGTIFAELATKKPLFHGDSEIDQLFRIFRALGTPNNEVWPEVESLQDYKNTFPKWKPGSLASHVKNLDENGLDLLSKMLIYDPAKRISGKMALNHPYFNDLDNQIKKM
Chain of Cyclin-dependent kinase 1/cyclin B1 (P14635 whole entry, further chain): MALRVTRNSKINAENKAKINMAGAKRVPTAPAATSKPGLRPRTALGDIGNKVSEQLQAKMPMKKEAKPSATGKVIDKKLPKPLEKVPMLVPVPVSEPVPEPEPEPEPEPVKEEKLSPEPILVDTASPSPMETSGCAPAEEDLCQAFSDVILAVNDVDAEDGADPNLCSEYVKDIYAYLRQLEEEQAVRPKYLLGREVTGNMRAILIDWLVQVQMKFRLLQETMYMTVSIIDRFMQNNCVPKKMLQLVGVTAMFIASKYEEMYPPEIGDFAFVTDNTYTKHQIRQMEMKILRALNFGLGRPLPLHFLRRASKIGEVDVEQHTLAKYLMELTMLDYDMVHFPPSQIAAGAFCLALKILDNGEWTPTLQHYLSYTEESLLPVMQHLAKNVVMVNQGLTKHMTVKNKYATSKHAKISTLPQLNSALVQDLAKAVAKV
Chain of Cyclin-dependent kinase 7/ cyclin H (P51946 whole entry): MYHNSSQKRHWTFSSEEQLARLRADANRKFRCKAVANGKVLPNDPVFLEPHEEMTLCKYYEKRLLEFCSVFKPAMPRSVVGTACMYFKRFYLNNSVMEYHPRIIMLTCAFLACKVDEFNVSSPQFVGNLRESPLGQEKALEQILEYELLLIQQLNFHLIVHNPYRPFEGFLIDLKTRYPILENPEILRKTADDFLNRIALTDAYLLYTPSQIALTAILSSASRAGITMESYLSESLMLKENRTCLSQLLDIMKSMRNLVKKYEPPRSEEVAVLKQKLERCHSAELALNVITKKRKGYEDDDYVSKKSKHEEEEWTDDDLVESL
Chain of Cyclin-dependent kinase 7/ cyclin H (P50613 whole entry): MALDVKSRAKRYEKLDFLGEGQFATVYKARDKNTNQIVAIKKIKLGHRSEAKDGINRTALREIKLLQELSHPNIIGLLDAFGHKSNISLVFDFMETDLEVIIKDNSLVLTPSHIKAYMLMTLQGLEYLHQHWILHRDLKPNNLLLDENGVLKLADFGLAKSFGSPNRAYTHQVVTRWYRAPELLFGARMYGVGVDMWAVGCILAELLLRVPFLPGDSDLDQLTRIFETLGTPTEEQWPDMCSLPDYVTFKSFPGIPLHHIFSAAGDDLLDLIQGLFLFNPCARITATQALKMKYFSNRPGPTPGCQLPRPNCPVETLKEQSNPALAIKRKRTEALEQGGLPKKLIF

SMILES | pKi (CDK9/cyclin T1) | pKi (CDK2/Cyclin A2) | Ratio Ki (Homo sapiens [1]) | GI50 (HCT-116) [nM] | GI50 (MCF7) [nM] | GI50 (HT-29) [nM] | GI50 (MDA-MB-468) [nM] | GI50 (A549) [nM] | GI50 (A2780) [nM] | GI50 (HeLa) [nM] | GI50 (MIA PaCa-2) [nM] | pKi [2] | pKi [3] | Ratio Ki (Homo sapiens [4]) | GI50 [5] [nM]
CNc1nc(C2CC2)c(-c2ccnc(Nc3cccc(C(=O)NC4CCN(C)CC4)c3)n2)s1 | 7.40 | 6.89 | 3 | 770 | 1950 |  |  |  |  |  |  |  |  |  | 
CNc1nc(C)c(-c2nc(Nc3cc(C)cc(N4CCCCCC4)c3)ncc2C#N)s1 | 7.60 | 7.28 | 2 | 4050 | 7040 |  |  |  |  |  |  |  |  |  | 
CNc1ncc(-c2ccnc(Nc3cccc(N4CCCNCC4)c3)n2)s1 | 8.52 | 7.66 | 7 | 80 | 60 |  |  |  |  |  |  |  |  |  | 
CNc1nc(C)c(-c2ccnc(Nc3cc(N4CCN(C(C)=O)CC4)cc(N4CCN(C(C)=O)CC4)c3)n2)s1 | 6.73 | 5.68 | 11 | 200 | 420 |  |  |  |  |  |  |  |  |  | 
CN1CC[C@H](c2c(O)cc(O)c3c(=O)cc(-c4ccccc4Cl)oc23)[C@H](O)C1 [ALVOCIDIB] |  |  |  | 56 | 92 | 131 | 96 | 145 | 64 | 43 | 78 |  |  |  | 
CNc1nc(C)c(-c2ccnc(Nc3cc(N4CCOCC4)cc(N4CCOCC4)c3)n2)s1 | 7.33 | 6.08 | 18 | 340 | 380 |  |  |  |  |  |  |  |  |  | 
CNc1nc(C(C)C)c(-c2ccnc(Nc3cccc(N4CCN(C(C)=O)CC4)c3)n2)s1 | 7.04 | 6.17 | 8 | 80 | 70 |  |  |  |  |  |  |  |  |  | 
CNc1nc(C)c(-c2nc(Nc3cc(N4CCN(C(C)=O)CC4)cc(N4CCN(C(C)=O)CC4)c3)ncc2C#N)s1 | 7.68 | 6.61 | 12 | 700 | 2400 |  |  |  |  |  |  |  |  |  | 
CNc1nc(C(F)(F)F)c(-c2ccnc(Nc3cccc(N4CCCNCC4)c3)n2)s1 | 8.10 | 7.85 | 2 | 70 | 650 |  |  |  |  |  |  |  |  |  | 
CC(=O)N1CCN(c2cccc(Nc3ncc4c(n3)-c3sc(N)nc3CC4)c2)CC1 | 7.47 | 7.06 | 2.5 | 60 | 80 |  |  |  |  |  |  |  |  |  | 
CNc1nc(C)c(-c2nc(Nc3cc(N4CCN(C(C)=O)CC4)cc(N4CCN(C(C)=O)CC4)c3)ncc2C)s1 | 7.37 | 5.86 | 32 | 780 | 2000 |  |  |  |  |  |  |  |  |  | 
CNc1nc(C)c(-c2nc(Nc3cc(C)cc(N4CCNCC4)c3)ncc2C#N)s1 | 8.22 | 7.35 | 8 | 80 | 610 |  |  |  |  |  |  |  |  |  | 

More lines, main results first:

pKi (CDK9/cyclin T1) | pKi (CDK2/Cyclin A2) | Ratio Ki (Homo sapiens [1]) | GI50 (HCT-116) [nM] | GI50 (MCF7) [nM] | GI50 (HT-29) [nM] | GI50 (MDA-MB-468) [nM] | GI50 (A549) [nM] | GI50 (A2780) [nM] | GI50 (HeLa) [nM] | GI50 (MIA PaCa-2) [nM] | pKi [2] | pKi [3] | Ratio Ki (Homo sapiens [4]) | SMILES | GI50 [5] [nM]
7.92 | 6.10 | 66 | 550 | 3650 |  |  |  |  |  |  |  |  |  | CNc1nc(C)c(-c2nc(Nc3cccc(N4CCN(C(C)=O)CC4)c3)ncc2C)s1 | 
8.30 | 7.80 | 3 | 490 | 950 |  |  |  |  |  |  |  |  |  | CNc1nc(C)c(-c2nc(Nc3cc(C)cc(N4CCOCC4)c3)ncc2C#N)s1 | 
8.15 | 7.06 | 12 | 500 | 830 |  |  |  |  |  |  |  |  |  | CNc1nc(C)c(-c2nc(Nc3cccc(N4CCN(S(C)(=O)=O)CC4)c3)ncc2C)s1 | 
7.31 | 5.71 | 40 | 4050 | 3050 |  |  |  |  |  |  |  |  |  | CNc1nc(C)c(-c2nc(Nc3cccc(N4CCNCC4)c3)ncc2C(F)(F)F)s1 | 
8.10 | 6.15 | 89 | 830 | 860 |  |  |  |  |  |  | 5.95 | 6.33 | 100 | CNc1nc(C)c(-c2nc(Nc3cccc(N4CCNCC4)c3)ncc2C)s1 | 
8.00 | 6.35 | 44 | 360 | 450 |  |  |  |  |  |  |  |  |  | CNc1nc(C)c(-c2nc(Nc3cccc(N4CCOCC4)c3)ncc2C)s1 | 
8.12 | 6.90 | 16 |  |  |  |  |  |  |  |  |  |  |  | CNc1nc(C)c(-c2nc(Nc3cccc(N4CCN(C(C)=O)CC4)c3)ncc2Br)s1 | 
8.40 | 7.66 | 6 | 430 | 720 |  |  |  |  |  |  |  |  |  | CNc1nc(C)c(-c2nc(Nc3cccc(N4CCOCC4)c3)ncc2Cl)s1 | 
7.72 | 6.28 | 28 | 2120 | 6440 |  |  |  |  |  |  |  |  |  | CNc1nc(C)c(-c2nc(Nc3cccc(N4CCNC(=O)CC4)c3)ncc2C)s1 | 
8.10 | 5.91 | 156 | 1370 | 870 |  |  |  |  |  |  | 6.11 | 7.05 | 100 | CNc1nc(C)c(-c2nc(Nc3cccc(N4CCCNCC4)c3)ncc2C)s1 | 810
7.02 | 5.91 | 13 | 4800 | 25000 |  |  |  |  |  |  |  |  |  | CNc1nc(C)c(-c2nc(Nc3cccc(N4CCN(C(C)=O)CC4)c3)ncc2C(F)(F)F)s1 | 
7.49 | 6.55 | 9 | 580 | 5280 |  |  |  |  |  |  |  |  |  | CNc1nc(C)c(-c2ccnc(Nc3cccc(N4CCN(C(C)=O)CC4)c3)n2)s1 | 
7.21 | 6.30 | 8 | > 5000 | > 5000 |  |  |  |  |  |  |  |  |  | C=Cc1cnc(Nc2cccc(N3CCOCC3)c2)nc1-c1sc(NC)nc1C | 
8.05 | 7.26 | 6 | 20 | 90 |  |  |  |  |  |  |  |  |  | CNc1nc(C)c(-c2nc(Nc3cc(N4CCOCC4)cc(N4CCOCC4)c3)ncc2C#N)s1 | 
8.30 | 6.97 | 21 | 660 | 680 |  |  |  |  |  |  |  |  |  | CNc1nc(C)c(-c2nc(Nc3cccc(N4CCN(C)CC4)c3)ncc2Cl)s1 | 
8.22 | 7.36 | 7 | 1540 | 4130 |  |  |  |  |  |  |  |  |  | CNc1nc(C)c(-c2nc(Nc3cccc(N4CCCCCC4)c3)ncc2C#N)s1 | 
7.70 | 6.23 | 29 | 1290 | 1890 |  |  |  |  |  |  |  |  |  | CNc1nc(C)c(-c2nc(Nc3cccc(N4CCN(C)CC4)c3)ncc2C)s1 | 
